Measured values from different studies.
Compare with care: the assays were run in different laboratories.
CDK4: Cyclin-dependent kinase 4 (CDK4, Homo sapiens, UniProt P11802)
CDK4 with cyclin D1: Cyclin-dependent kinase 4, with cyclin D1 (CDK4, Homo sapiens, UniProt P11802)
CDK4 with cyclin D3: Cyclin-dependent kinase 4, with cyclin D3 (CDK4, Homo sapiens, UniProt P11802)

SMILES | target | effect on | technique | concentration | remaining binding [%]
O=C(Nc1c[nH]nc1C(=O)NC1CCNCC1)c1cc(F)cc(F)c1 | CDK4 | binding | competition with immobilised ligand | 1 µM | 100
COc1cnc(Nc2cccc(S(N)(=O)=O)c2)nc1N1CCN(c2ccccc2)CC1 | CDK4 with cyclin D1 | binding | competition with immobilised ligand | 1 µM | 78
O=C(c1ccc(Nc2ncc(Cl)c(-c3cc4ccccc4s3)n2)cc1)N1CCC(N2CCCC2)CC1 | CDK4 with cyclin D1 | binding | competition with immobilised ligand | 1 µM | 3.6
C=CC(=O)N1CCC(C(=O)NCC(=O)N2CCN(c3nc(-c4cnc(N)nc4C(F)F)nc(N4CCOCC4)n3)CC2)CC1 | CDK4 | binding | competition with immobilised ligand | 1 µM | 92
C[C@@H](c1ccc(-n2cnc3c(N)ncnc32)cc1)N1CCc2nn(C)c(Cc3ccccc3)c2C1=O | CDK4 | binding | competition with immobilised ligand | 0.1 µM | 85
Cc1cnc(Nc2ccc(C(=O)N3CCC(N4CCCC4)CC3)cc2)nc1-c1cc2ccccc2s1 | CDK4 with cyclin D3 | binding | competition with immobilised ligand | 1 µM | 2.7
CNC(=O)c1ccc(Nc2ncc(C(F)(F)F)c(NCc3nccnc3N(C)S(C)(=O)=O)n2)cc1 | CDK4 | cell-free assay | competition with immobilised ligand | 0.1 µM | 100
Cc1cnn2ncc(-c3ccnc(N(C)C)n3)c2c1 | CDK4 with cyclin D1 | binding | – | 1 µM | 84
CC(=O)c1c(NS(C)(=O)=O)c2cc(-c3ccc(Cl)cc3)c(-c3ccc(Cl)cc3Cl)nc2n(C)c1=O | CDK4 with cyclin D1 | cell-free assay | competition with immobilised ligand | 1 µM | 100
COc1cnc(Nc2cccc(S(N)(=O)=O)c2)nc1N1CCN(c2ccccc2)C(=O)C1 | CDK4 with cyclin D3 | binding | competition with immobilised ligand | 1 µM | 87
c1cncc(-c2cccc(Nc3nccc(NC4CCCCC4)n3)c2)c1 | CDK4 | binding | competition with immobilised ligand | 10 µM | 100
O=C(NCCCN1CCOCC1)c1ccc(Nc2nccc(-c3cc4ccccc4s3)n2)cc1 | CDK4 with cyclin D1 | binding | competition with immobilised ligand | 1 µM | 83
COc1ccnn2ncc(-c3ccnc(N(C)C)n3)c12 | CDK4 | binding | – | 1 µM | 95
CCN1CCN(Cc2ccc(C(=O)Nc3ccc(C)c(Oc4ccc5c(c4)CC(=O)N5)c3)cc2C(F)(F)F)CC1 | CDK4 with cyclin D3 | binding | competition with immobilised ligand | 1 µM | 100
CNC(=O)[C@@H]1CC[C@@H](n2c(-c3ccc4cnccc4c3)nc3ccc(C(=O)NCc4cccc(C(N)=O)c4)cc32)C1 | CDK4 with cyclin D1 | binding | competition with immobilised ligand | 1 µM | 100
O=C1CCc2cc(Nc3cc(OC4CCOCC4)c([N+](=O)[O-])cc3Cl)ccc2N1 | CDK4 | cell-free assay | competition with immobilised ligand | 1 µM | 81
CN(C)c1nccc(-c2cnn3ncccc23)n1 | CDK4 with cyclin D3 | binding | – | 1 µM | 100

SMILES | target | effect on | technique | concentration | remaining binding [%]
O=C(c1ccc(Nc2ncc(Cl)c(-c3ccc(Cl)s3)n2)cc1)N1CCC(N2CCCC2)CC1 | CDK4 with cyclin D3 | binding | competition with immobilised ligand | 1 µM | 0.9
c1cnn2ncc(-c3ccnc(N4CCC45COC5)n3)c2c1 | CDK4 with cyclin D1 | binding | – | 1 µM | 81
CC(=O)N1CCC(c2ccc(C(=O)NC3=NCCN3)cc2C(F)(F)F)CC1 | CDK4 with cyclin D1 | cell-free assay | competition with immobilised ligand | 1 µM | 94
FC(F)(F)Oc1cccc(-c2cnc3ccc(-c4ccncc4)nn23)c1 | CDK4 with cyclin D1 | cell-free assay | competition with immobilised ligand | 5 µM | 46
CCCOc1ccc([C@@H]2[C@@H](C(=O)O)[C@H](c3ccc4c(c3)OCO4)CN2CC(=O)Nc2c(CC)cccc2CC)cc1 | CDK4 | cell-free assay | competition with immobilised ligand | 1 µM | 84
N[C@@H]1CCN(c2nccc(-c3cnn4ncccc34)n2)C1 | CDK4 with cyclin D1 | binding | – | 1 µM | 100
Nc1ncc2c(n1)-c1c([nH]c3ccc(C#CC4CC4)cc13)CCCC2 | CDK4 with cyclin D1 | binding | competition with immobilised ligand | 1 µM | 93
O=C(NCCCN1CCOCC1)c1ccc(Nc2ncc(Cl)c(-c3ccc(Cl)s3)n2)cc1 | CDK4 with cyclin D1 | binding | competition with immobilised ligand | 1 µM | 0.5
CS(=O)(=O)NCC[C@H](NC(=O)c1cncc2c1cnn2-c1ccc(F)cc1)c1ccnc(S(C)(=O)=O)c1 | CDK4 with cyclin D1 | cell-free assay | competition with immobilised ligand | 1 µM | 100
O=C(NCC1CCOCC1)c1n[nH]cc1NC(=O)c1c(F)cccc1F | CDK4 | binding | competition with immobilised ligand | 1 µM | 92
COc1ncc2cc3ccccc3nc2c1C#N | CDK4 | cell-free assay | competition with immobilised ligand | 5 µM | 74
C[C@@H]1CN(c2cc(-c3nn(C)c4ccc(OC5(C)CC5)cc34)ncn2)C[C@H](C)O1 | CDK4 with cyclin D3 | cell-free assay | competition with immobilised ligand | 1 µM | 71
C[C@@H]1CCN(c2nccc(-c3cnn4ncccc34)n2)C1 | CDK4 with cyclin D1 | binding | – | 1 µM | 88
CC(C)(O)c1cncc(-c2nc3ccc(F)cc3n2C2CC2)c1 | CDK4 with cyclin D1 | cell-free assay | competition with immobilised ligand | 1 µM | 100
CN(C)c1ncc(F)c(-c2cnn3ncccc23)n1 | CDK4 with cyclin D3 | binding | – | 1 µM | 91
O=C(c1ccc(Nc2nccc(-c3cc4ccccc4s3)n2)cc1)N1CCC(N2CCCC2)CC1 | CDK4 | binding | competition with immobilised ligand | 1 µM | 88
